Assay results: ChEMBL document CHEMBL3098105, “7,7'-Diazaindirubin--a small molecule inhibitor of casein kinase 2 in vitro and in cells” (Bioorg Med Chem, 2014)

What was measured:
[1] = target: Serine/threonine-protein kinase haspin (Homo sapiens) (UniProt Q8TF76); test: Inhibition of human Haspin assessed as residual activity at 1 uM relative to control
[2] = target: MAP kinase-activated protein kinase 3 (Homo sapiens) (UniProt Q16644); test: Inhibition of human MAPKAP-K3 assessed as residual activity at 1 uM relative to control
[3] = target: Casein kinase I isoform delta (Homo sapiens) (UniProt P48730); test: Inhibition of human CK1d assessed as residual activity at 1 uM relative to control
[4] = target: Serine/threonine-protein kinase Nek6 (Homo sapiens) (UniProt Q9HC98); test: Inhibition of human NEK6 assessed as residual activity at 1 uM relative to control
[5] = target: Receptor tyrosine-protein kinase erbB-2 (Homo sapiens) (UniProt P04626); test: Inhibition of ERBB2 (unknown origin) assessed as residual activity at 10 uM relative to control
[6] = target: Mitogen-activated protein kinase 9 (Homo sapiens) (UniProt P45984); test: Inhibition of human JNK2alpha2 assessed as residual activity at 1 uM relative to control
[7] = test system: HOP-62; test: Antiproliferative activity against human HOP62 cells after 3 days by sulforhodamine B assay; format: functional; details: HOP-62, 72 h
Summary of the method: (§1)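 Tested in the NCI 60 cell line panel. GI50 is the concentration giving 50% inhibition of cell growth, and values are the mean of two series of tests.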

[8] = test system: RPMI-8226; test: Antiproliferative activity against human RPMI8226 cells after 3 days by sulforhodamine B assay; format: functional; details: RPMI-8226, 72 h; summary of the method: as §1
[9] = target: MAP kinase-activated protein kinase 5 (Homo sapiens) (UniProt Q8IW41); test: Inhibition of human PRAK assessed as residual activity at 1 uM relative to control
MAP kinase-activated protein kinase 5 (Homo sapiens), sequence (Q8IW41 whole entry): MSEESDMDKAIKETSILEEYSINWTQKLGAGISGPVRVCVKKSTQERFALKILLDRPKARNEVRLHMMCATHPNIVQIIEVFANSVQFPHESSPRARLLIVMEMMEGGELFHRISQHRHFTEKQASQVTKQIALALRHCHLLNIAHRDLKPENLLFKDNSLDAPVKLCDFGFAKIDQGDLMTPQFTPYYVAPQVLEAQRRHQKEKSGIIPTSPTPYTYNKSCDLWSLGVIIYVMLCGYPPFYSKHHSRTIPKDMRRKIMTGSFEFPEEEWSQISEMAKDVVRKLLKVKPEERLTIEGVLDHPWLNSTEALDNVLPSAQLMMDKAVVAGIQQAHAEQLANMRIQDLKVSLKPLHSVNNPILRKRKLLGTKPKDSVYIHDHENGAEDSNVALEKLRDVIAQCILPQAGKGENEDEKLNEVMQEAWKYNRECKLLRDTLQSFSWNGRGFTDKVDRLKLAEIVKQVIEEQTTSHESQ

[10] = test system: MCF7; test: Antiproliferative activity against human MCF7 cells after 3 days by sulforhodamine B assay; format: functional; details: MCF7, 72 h; summary of the method: as §1
[11] = target: Glycogen synthase kinase-3 beta (Homo sapiens) (UniProt P49841); test: Inhibition of GSK3-beta (unknown origin) assessed as residual activity at 10 uM relative to control
Glycogen synthase kinase-3 beta (Homo sapiens), sequence (P49841 whole entry, looked up): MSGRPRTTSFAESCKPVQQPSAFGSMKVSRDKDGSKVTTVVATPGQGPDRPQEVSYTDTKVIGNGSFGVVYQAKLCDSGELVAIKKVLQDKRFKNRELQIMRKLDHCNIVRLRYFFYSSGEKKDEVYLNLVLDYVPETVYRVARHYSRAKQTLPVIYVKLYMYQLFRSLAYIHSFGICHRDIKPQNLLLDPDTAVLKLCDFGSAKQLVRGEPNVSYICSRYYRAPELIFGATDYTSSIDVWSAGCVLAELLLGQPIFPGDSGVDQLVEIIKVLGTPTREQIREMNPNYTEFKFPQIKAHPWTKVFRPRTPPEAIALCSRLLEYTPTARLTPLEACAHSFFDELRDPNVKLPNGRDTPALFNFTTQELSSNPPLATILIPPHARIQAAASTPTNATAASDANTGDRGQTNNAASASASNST

[12] = target: Activin receptor type-1B (Homo sapiens) (UniProt P36896); test: Inhibition of human ALK4 assessed as residual activity at 1 uM relative to control
Activin receptor type-1B (Homo sapiens), sequence (P36896 whole entry): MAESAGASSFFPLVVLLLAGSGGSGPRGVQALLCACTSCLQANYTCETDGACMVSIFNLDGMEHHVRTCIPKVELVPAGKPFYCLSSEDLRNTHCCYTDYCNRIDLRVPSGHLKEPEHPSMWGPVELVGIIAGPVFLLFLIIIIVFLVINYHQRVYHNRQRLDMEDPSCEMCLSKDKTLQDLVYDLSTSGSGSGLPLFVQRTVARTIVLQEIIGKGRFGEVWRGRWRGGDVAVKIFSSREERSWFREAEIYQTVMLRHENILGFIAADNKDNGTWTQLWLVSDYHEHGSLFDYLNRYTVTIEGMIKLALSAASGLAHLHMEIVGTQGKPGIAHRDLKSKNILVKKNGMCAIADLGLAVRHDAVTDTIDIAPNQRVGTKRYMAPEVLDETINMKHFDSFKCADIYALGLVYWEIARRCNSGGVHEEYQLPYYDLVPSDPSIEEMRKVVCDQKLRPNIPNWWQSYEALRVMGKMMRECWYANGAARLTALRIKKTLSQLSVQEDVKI

[13] = test system: BT-549; test: Antiproliferative activity against human BT549 cells after 3 days by sulforhodamine B assay; format: functional; details: BT-549, 72 h; summary of the method: as §1
[14] = target: Serine/threonine-protein kinase PAK 6 (Homo sapiens) (UniProt Q9NQU5); test: Inhibition of human PAK6 assessed as residual activity at 1 uM relative to control
[15] = Antiproliferative activity against human OVCAR5 cells after 3 days by sulforhodamine B assay; format: functional; details: OVCAR-5, 72 h; summary of the method: as §1
[16] = target: Serine/threonine-protein kinase VRK2 (Homo sapiens) (UniProt Q86Y07); test: Inhibition of human VRK2 assessed as residual activity at 1 uM relative to control
[17] = target: Tyrosine-protein kinase JAK2 (Homo sapiens) (UniProt O60674); test: Inhibition of human JAK2 assessed as residual activity at 1 uM relative to control
[18] = target: Serine/threonine-protein kinase mTOR (Homo sapiens) (UniProt P42345); test: Inhibition of human mTOR assessed as residual activity at 1 uM relative to control
[19] = target: Serine/threonine-protein kinase Sgk2 (Homo sapiens) (UniProt Q9HBY8); test: Inhibition of human SGK2 assessed as residual activity at 1 uM relative to control
[20] = target: LIM domain kinase 1 (Homo sapiens) (UniProt P53667); test: Inhibition of human LIMK1 assessed as residual activity at 1 uM relative to control
[21] = target: CDK3/Cyclin E (Homo sapiens) (UniProt P24864+Q00526); test: Inhibition of human CDK3/cyclinE assessed as residual activity at 1 uM relative to control; format: protein-complex assay
[22] = target: Discoidin domain-containing receptor 2 (Homo sapiens) (UniProt Q16832); test: Inhibition of human DDR2 assessed as residual activity at 1 uM relative to control
Discoidin domain-containing receptor 2 (Homo sapiens), sequence (Q16832 whole entry, the tested form may be a part): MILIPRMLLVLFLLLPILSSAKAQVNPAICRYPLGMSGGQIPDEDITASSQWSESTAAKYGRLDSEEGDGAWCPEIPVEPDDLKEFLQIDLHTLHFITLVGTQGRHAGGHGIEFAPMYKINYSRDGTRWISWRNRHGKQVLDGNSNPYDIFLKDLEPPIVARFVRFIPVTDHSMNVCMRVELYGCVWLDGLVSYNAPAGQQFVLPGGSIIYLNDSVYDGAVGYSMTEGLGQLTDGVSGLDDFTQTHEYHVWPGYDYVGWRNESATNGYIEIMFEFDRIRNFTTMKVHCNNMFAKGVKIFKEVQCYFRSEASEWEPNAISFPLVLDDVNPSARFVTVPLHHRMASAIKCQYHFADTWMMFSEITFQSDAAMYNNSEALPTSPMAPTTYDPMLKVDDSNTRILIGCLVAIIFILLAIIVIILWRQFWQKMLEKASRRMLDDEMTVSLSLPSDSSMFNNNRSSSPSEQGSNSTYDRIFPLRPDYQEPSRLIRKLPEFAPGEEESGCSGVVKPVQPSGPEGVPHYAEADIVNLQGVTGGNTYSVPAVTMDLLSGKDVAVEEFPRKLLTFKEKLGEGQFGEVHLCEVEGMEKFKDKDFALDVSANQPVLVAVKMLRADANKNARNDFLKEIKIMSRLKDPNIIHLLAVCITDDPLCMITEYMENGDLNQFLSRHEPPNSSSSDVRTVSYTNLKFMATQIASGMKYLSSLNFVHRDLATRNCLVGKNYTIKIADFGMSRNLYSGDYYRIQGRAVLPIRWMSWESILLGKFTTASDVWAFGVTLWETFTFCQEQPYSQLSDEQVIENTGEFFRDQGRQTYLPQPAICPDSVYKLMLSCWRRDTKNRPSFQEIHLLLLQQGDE

[23] = target: Calcium/calmodulin-dependent protein kinase type II subunit gamma (Homo sapiens) (UniProt Q13555); test: Inhibition of human CaMK2gamma assessed as residual activity at 1 uM relative to control
[24] = target: Tyrosine-protein kinase receptor UFO (Homo sapiens) (UniProt P30530); test: Inhibition of human Axl assessed as residual activity at 1 uM relative to control
Tyrosine-protein kinase receptor UFO (Homo sapiens), sequence (P30530 whole entry): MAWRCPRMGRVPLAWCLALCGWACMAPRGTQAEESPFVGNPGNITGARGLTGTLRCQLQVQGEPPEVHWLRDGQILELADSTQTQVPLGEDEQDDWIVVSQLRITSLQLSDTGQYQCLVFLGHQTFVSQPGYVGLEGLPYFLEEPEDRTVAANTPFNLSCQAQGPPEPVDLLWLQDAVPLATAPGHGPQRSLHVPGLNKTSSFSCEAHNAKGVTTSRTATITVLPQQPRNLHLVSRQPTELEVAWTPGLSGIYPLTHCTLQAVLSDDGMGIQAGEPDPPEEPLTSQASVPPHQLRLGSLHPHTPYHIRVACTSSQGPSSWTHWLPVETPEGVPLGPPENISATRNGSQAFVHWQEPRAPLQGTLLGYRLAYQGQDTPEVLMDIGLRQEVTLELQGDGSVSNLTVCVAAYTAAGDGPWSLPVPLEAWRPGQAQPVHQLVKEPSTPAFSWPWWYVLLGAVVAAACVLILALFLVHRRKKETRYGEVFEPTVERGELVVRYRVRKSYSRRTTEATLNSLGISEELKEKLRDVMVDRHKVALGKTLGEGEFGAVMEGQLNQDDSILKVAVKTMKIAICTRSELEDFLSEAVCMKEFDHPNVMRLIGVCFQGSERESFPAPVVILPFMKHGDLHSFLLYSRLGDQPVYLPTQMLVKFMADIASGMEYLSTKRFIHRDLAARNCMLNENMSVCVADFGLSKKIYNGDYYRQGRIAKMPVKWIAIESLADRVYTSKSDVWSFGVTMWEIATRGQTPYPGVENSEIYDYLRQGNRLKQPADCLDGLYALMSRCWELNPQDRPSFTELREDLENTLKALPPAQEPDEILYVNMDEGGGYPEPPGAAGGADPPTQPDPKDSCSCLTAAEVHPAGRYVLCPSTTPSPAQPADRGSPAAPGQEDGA

[25] = target: Protein-tyrosine kinase 2-beta (Homo sapiens) (UniProt Q14289); test: Inhibition of human Pyk2 assessed as residual activity at 1 uM relative to control
[26] = target: T1, Aurora kinase A (Homo sapiens) (UniProt O14965); test: Inhibition of human Aurora-A assessed as residual activity at 1 uM relative to control
T1 sequence (whole entry): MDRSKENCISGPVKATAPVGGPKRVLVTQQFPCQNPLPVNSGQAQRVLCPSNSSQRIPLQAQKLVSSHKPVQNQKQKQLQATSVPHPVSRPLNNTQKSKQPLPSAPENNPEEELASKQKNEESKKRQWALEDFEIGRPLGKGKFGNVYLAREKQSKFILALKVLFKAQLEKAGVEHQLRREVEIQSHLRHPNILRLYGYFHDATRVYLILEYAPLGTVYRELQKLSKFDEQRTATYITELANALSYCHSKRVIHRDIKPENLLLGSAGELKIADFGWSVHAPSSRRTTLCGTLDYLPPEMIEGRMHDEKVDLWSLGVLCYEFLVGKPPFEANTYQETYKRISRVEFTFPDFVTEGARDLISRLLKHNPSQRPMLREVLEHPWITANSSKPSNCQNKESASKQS

[27] = test system: PC-3; test: Antiproliferative activity against human PC3 cells after 3 days by sulforhodamine B assay; format: functional; details: PC-3, 72 h; summary of the method: as §1
[28] = target: Vascular endothelial growth factor receptor 3 (Homo sapiens) (UniProt P35916); test: Inhibition of VEGF-R3 (unknown origin) assessed as residual activity at 10 uM relative to control
Vascular endothelial growth factor receptor 3 (Homo sapiens), sequence (P35916 whole entry): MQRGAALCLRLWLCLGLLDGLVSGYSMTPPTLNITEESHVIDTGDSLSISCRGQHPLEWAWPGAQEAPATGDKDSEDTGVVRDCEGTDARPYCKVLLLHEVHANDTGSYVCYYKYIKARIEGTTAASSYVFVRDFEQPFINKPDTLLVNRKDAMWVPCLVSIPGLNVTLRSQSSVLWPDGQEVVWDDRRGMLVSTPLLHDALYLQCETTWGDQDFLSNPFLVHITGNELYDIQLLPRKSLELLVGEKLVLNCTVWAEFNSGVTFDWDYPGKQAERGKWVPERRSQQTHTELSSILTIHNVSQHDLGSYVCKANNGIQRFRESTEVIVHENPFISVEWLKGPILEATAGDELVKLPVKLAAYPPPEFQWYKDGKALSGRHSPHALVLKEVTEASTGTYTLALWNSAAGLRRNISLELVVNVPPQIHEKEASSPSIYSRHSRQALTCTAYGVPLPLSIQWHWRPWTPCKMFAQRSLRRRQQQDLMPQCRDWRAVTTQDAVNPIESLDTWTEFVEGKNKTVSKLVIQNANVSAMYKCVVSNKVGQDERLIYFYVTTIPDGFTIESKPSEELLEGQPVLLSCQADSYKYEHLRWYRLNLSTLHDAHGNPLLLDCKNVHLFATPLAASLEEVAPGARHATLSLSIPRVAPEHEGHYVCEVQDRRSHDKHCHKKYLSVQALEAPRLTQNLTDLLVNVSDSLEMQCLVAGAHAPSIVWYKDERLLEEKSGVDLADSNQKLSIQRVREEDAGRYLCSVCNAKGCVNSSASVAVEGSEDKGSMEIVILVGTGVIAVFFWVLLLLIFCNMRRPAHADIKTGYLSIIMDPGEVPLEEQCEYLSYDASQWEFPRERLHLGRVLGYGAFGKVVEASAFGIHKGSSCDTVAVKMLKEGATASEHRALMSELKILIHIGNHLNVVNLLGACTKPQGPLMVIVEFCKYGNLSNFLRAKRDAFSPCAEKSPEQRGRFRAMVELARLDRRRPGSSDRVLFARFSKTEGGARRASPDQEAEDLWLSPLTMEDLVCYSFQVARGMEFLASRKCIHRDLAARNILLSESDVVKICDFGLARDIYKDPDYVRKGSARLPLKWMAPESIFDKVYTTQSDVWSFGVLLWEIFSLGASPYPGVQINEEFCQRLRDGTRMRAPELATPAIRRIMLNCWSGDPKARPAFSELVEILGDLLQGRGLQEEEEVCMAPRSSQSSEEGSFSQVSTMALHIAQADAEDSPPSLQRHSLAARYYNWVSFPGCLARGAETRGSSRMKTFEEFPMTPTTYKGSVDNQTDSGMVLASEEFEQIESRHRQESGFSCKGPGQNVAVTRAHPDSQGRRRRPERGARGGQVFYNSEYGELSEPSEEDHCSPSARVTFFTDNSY

[29] = test system: MCF7; test: Cell cycle arrest in human MCF7 cells assessed as accumulation at G1 phase at 0.25 uM after 24 hrs using propidium iodide staining by FACS analysis (reference value: 57.74%); format: functional
[30] = test system: U-251; test: Antiproliferative activity against human U251 cells after 3 days by sulforhodamine B assay; format: functional; details: U-251, 72 h
[31] = Antiproliferative activity against human Hs 578T cells after 3 days by sulforhodamine B assay; format: functional; details: 72 h; summary of the method: as §1
[32] = target: Maternal embryonic leucine zipper kinase (Homo sapiens) (UniProt Q14680); test: Inhibition of human MELK assessed as residual activity at 1 uM relative to control
[33] = target: Serine/threonine-protein kinase pim-1 (Homo sapiens) (UniProt P11309); test: Inhibition of human Pim-1 assessed as residual activity at 1 uM relative to control
Serine/threonine-protein kinase pim-1 (Homo sapiens), sequence (P11309 whole entry, looked up): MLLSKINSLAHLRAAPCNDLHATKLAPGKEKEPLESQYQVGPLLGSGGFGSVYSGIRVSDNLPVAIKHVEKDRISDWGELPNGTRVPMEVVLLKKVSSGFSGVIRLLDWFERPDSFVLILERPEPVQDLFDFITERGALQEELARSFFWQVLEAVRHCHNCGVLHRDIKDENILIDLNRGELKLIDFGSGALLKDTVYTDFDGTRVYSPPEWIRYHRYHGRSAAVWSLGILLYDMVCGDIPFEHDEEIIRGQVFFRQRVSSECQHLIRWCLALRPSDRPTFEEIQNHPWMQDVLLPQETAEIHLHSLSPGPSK

[34] = target: Rho-associated protein kinase 2 (Homo sapiens) (UniProt O75116); test: Inhibition of human ROCK-2 assessed as residual activity at 1 uM relative to control

Structure (SMILES): O=C1Nc2ncccc2/C1=C1/Nc2ncccc2C1=O
- Activity [1]: 64%
- Activity [2]: 98%
- Activity [3]: 68%
- Activity [4]: 61%
- Activity [5]: 102%
- Activity [6]: 101%
- GI50 [7]: 1.37 µM
- GI50 [8]: 2.12 µM
- Activity [9]: 105%
- GI50 [10]: 1.09 µM
- Activity [11]: 92%
- Activity [12]: 106%
- GI50 [13]: 1.6 µM
- Activity [14]: 51%
- GI50 [15]: 2.47 µM
- Activity [16]: 110%
- Activity [17]: 91%
- Activity [18]: 99%
- Activity [19]: 127%
- Activity [20]: 80%
- Activity [21]: 74%
- Activity [22]: 119%
- Activity [23]: 103%
- Activity [24]: 92%
- Activity [25]: 119%
- Activity [26]: 60%
- GI50 [27]: 2.02 µM
- Activity [28]: 73%
- Activity [29]: 58.28%
- GI50 [30]: 1.1 µM
- GI50 [31]: 1.67 µM
- Activity [32]: 87%
- Activity [33]: 108%
- Activity [34]: 114%
